Results from different studies.
Target: Mitogen-activated protein kinase kinase kinase kinase 5 (MAP4K5, Homo sapiens, UniProt Q9Y4K4)

SMILES	test	system	conditions	endpoint	value
C[C@@H]1CN(c2cc(-c3n[nH]c4ccc(OC5(C)CC5)cc34)ncn2)C[C@H](C)O1	cell-free assay, competition with immobilised ligand		0.1 µM	remaining binding	100%
CC(C)(O)[C@H]1CC[C@H](Nc2ccc3ncc(-c4cccc(C(F)(F)F)c4)n3n2)CC1	enzyme activity, inhibitor		1 µM	remaining activity	83.2%
FC(F)(F)Oc1cccc(-c2cnc3ccc(-c4ccncc4)nn23)c1	enzyme activity, inhibitor, radiometric		1 µM	activity vs control	110%
Cc1sc(C(=O)NC2COC2)cc1-n1cc(NC(=O)Nc2c(F)cccc2Cl)cn1	enzyme activity, inhibitor		10 µM	remaining activity	98.4%
CC(C)(C)c1nc(-c2cccc(NS(=O)(=O)c3c(F)cccc3F)c2F)c(-c2ccnc(N)n2)s1	enzyme activity, inhibitor, radiometric		1 µM	remaining activity	90%
CN1CC(Oc2cnc(C#N)cc2-c2ccn3nc(NC(=O)C4CC4)cc3c2)C1	enzyme activity, inhibitor		1 µM	inhibition	4%
N#CCCc1ccc2c(c1)-c1[nH]c3ccc([N+](=O)[O-])cc3c1CC(=O)N2	cell-free assay		0.5 µM	remaining signal	7.61%
CS(=O)(=O)c1cc(C2(NC(=O)c3cncc4c3cnn4-c3ccc(F)cc3)CC2)ccn1	cell-free assay, competition with immobilised ligand		1 µM	remaining binding	98%
COc1cc2ncnc(Nc3ccc(Oc4ccccc4)cc3C)c2cc1OC	enzyme activity, inhibitor		1 µM	inhibition	38%
Clc1ccc(Nc2nnc(Cc3ccncc3)c3ccccc23)cc1	cell-free assay		0.5 µM	remaining signal	101%
CN(C)c1nccc(-c2cnc3ncccn23)n1	binding		1 µM	remaining binding	100%
Cc1ccc(NC(=O)c2ccc(CN3CCN(C)CC3)cc2)cc1Nc1nc(-c2cccnc2)cs1	cell-free assay		0.5 µM	remaining signal	97%
CNC(=O)Nc1ccc2c(c1)CC[C@@]21OC(=O)N(CC(=O)N(Cc2ccc(F)cc2)[C@@H](C)C(F)(F)F)C1=O	cell-free assay, competition with immobilised ligand		1 µM	remaining binding	88%
CNC(=O)c1cc2c(Oc3ccc(NC(=O)C4(C(=O)Nc5ccc(F)cc5)CC4)cc3)ccnc2cc1OC	enzyme activity, inhibitor, radiometric		1 µM	inhibition	89%
CO[C@@H](C)c1c(Nc2ccc([C@H](N(C)C(=O)C3CCS(=O)(=O)CC3)C(F)(F)F)cc2)cnc2cc(Cl)nn12	cell-free assay, competition with immobilised ligand		1 µM	remaining binding	88%
Cc1ccc(C(=O)NCc2ccsc2)cc1C#Cc1cn(C(C)C)c2ncnc(N)c12	enzyme activity, inhibitor		1 µM	activity vs control	7%
c1ccc(N2CCN(Cc3nc4ccccc4[nH]3)CC2)nc1	binding, competition with immobilised ligand		1 µM	remaining binding	100%
CCN1CCN(Cc2ccc(NC(=O)c3ccc(C)c(Oc4ccnc5[nH]ccc45)c3)cc2C(F)(F)F)CC1	target engagement in cells, inhibitor, chemoproteomics	A-375	0.5 µM	inhibition	-0.264%
